# Screens as filed in PubChem.
# Rows were chosen to be rich in hits. Some 12% of all compounds tested hit in one or more screens of this group.
# Arbovirus inh: arbovirus infection inhibition | inhibition, % at 10 µM | AID 1251 | 200,000 compounds, 0.37% hits | arbovirus infection cell-based antiviral screen; in the data active = inhibition above about 30%
# Lmaj promast: reduces viability of Leishmania major promastigotes; AID 1063; inhibition, % at 10 µM; resazurin fluorescence viability; 200,000 compounds, 9% hits;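 note: promastigotes grown with compound for 44 hours at 28 °C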
# PKD1 kinase inh: PKD1 (human) kinase inhibition | Q15139 | inhibition, % (concentration not given with the values) | 200,000 compounds, 0.056% hits | PKD1 kinase fluorescence polarization assay
# Rad51 HR inh: Rad51 (human) homologous recombination inhibition; AID 1385; inhibition, % at 10 µM; hRad51 DNA strand exchange, fluorescence dequenching; 200,000 compounds, 0.085% hits;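 active = inhibition above 40% at the single screening dose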;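 note: 0% = DMSO control wells and 100% = blanks with heterologous ssDNA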
#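 material = hRad51 filaments on single-stranded DNA | reagent = Donor/quencher-labelled 47-bp dsDNA substrate | compound = 10 µM final, single point | schedule = strand-exchange reaction 15 min at room temperature | measured by = fluorescein emission 520 nm, excitation 485 nm | read-out basis = % inhibition versus plate control and blank means | benchmarks = plate controls and plate blanks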
# CHOP inhibitor: inhibitors of CHOP induction in ER stress response; CHO-K1 CHOP-promoter luciferase, tunicamycin-induced, 15-18 h; inhibition, % at 10 µM; 220,000 compounds, 3.8% hits; AID 2732;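 active = compounds that reduced the stress-induced luciferase reporter signal by more than about 70% of percent inhibition, limit read from the data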;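 note: 0% = tunicamycin plus vehicle and 100% = wells without tunicamycin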
# Wee1 degr inh: human Wee1 degradation inhibition, primary screen. P30291. AID 1321. reporter increase, % at 5 µM. 220,000 compounds, 1.2% hits. HeLa Luc-Wee1K328M stability, luciferase luminescence; 100% = proteasome inhibitor MG132 effect;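 active = activation above the mean of all tested compounds plus 3 SD, set per screening run, cut at about 8.8% in these data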;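 note: cells exposed to compound for 20 h before luminescence read; 0% = DMSO alone and 100% = MG132 at 30 µM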
# Target sequence (P30291 whole entry K328M): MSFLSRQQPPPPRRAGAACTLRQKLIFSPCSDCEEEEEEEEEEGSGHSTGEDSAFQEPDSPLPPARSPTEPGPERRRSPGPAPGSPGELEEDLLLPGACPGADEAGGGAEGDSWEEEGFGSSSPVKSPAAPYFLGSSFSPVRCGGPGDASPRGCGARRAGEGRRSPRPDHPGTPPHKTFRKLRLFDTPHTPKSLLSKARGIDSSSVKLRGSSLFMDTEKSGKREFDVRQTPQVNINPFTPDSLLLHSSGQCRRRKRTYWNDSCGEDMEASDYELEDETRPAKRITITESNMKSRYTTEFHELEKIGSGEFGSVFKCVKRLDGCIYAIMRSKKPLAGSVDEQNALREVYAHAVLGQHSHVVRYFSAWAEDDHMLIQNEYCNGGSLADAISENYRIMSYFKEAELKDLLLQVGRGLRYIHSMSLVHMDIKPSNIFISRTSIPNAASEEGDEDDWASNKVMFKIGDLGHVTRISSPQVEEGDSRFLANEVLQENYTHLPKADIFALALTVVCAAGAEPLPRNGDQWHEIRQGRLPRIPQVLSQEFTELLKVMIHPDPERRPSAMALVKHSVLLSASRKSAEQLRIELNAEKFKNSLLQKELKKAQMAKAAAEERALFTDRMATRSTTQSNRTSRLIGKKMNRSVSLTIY
# * hit, by the source's call; x = no result shown. Cut-off read from the data, not from the text of the source, unless noted: active = inhibition above about 50%; inactive = the rest.
SMILES,Arbovirus inh,Lmaj promast,PKD1 kinase inh,Rad51 HR inh,CHOP inhibitor,Wee1 degr inh
COc1ccc(CCNC(=O)C2CCN(S(=O)(=O)c3c(C)noc3C)CC2)cc1OC,-1.4,52.5*,-3.0,3.1,-11.8,-1.8
CC1CCN(S(=O)(=O)c2ccc(NC(=O)CN3CCCC(C)C3)cc2)CC1 (stereo unspecified),-16.9,88.6*,4.3,3.0,59.8,-0.8
CCOC(=O)C1=C(C)N(C)C(=O)NC1c1cc2c(cc1[N+](=O)[O-])OCO2 (stereo unspecified),-2.0,8.6,-0.9,17.7,26.8,-1.6
COc1ccc(CCN2C(=O)CC(Cc3ccc(Br)cc3)C2=O)cc1OC (stereo unspecified),6.1,55.9*,-1.0,-3.9,30.1,-0.9
N#CC1=C(N)SC(N)=C(C#N)C1Cc1ccccc1,0.1,55.2*,-4.2,-6.5,32.6,-3.9
Cc1ccc(Cn2nnnc2CN2CCC(c3nc4ccc(Cl)cc4[nH]3)CC2)cc1,-27.2,54.7*,-7.5,-2.6,-6.6,0.8
Fc1ccc2[nH]c3c(N4CCN(C5CCCCC5)CC4)ncnc3c2c1,3.1,84.8*,2.5,x,-4.4,-3.1
CCCCN(C)C1=Nc2cccc3cccc1c23,12.4,56.9*,0.4,x,-5.5,3.1
CCCCN(CC)Cc1ccc(CNC(=O)Nc2ccc(F)cc2)o1,-3.1,98.3*,3.1,2.3,22.9,-1.7
c1ccc(Nc2c(-c3ccco3)nc3ccccn23)cc1,8.2,49.4,-1.3,-1.3,-0.3,2.8
N#CC1=C(N)C2=CCCC[C@H]2[C@H](c2cccc(F)c2)C1(C#N)C#N,6.8,80.5*,-7.4,-13.9,65.5,-0.1
CCSc1nnc(NC(=O)c2ccccn2)s1,-23.6,97.8*,-9.7,-2.8,x,0.5
c1ccc2c(SCc3cn4ccccc4n3)nncc2c1,-1.9,9.3,-3.0,x,13.3,-1.6
COc1ccccc1Oc1c(C)oc2c(CN3CCN(C)CC3)c(O)ccc2c1=O,-3.4,21.4,-9.9,x,11.0,0.3
O=c1onc2n1-c1cc(Br)ccc1OC2,x,x,x,x,-13.6,x
O=C(Nc1ccccc1C(=O)Nc1nnc(C(F)(F)F)s1)c1ccccc1Cl,x,x,x,19.4,73.6*,-0.3
CNC(=O)c1cc2cc(OC)ccc2n1CCN(C)C,13.7,-0.9,-8.4,-3.9,5.9,1.8
COc1ccccc1OCC(=O)NNc1c2ccccc2nc2ccccc12,x,x,x,x,7.5,2.8
C/C(=N\Nc1ccc(C(=O)O)cc1)c1ccc(S(=O)(=O)NCc2ccco2)cc1,x,x,x,-1.6,-16.1,3.5
CCOc1ccc(C2CC(c3cccc(Cl)c3)n3nc(N)nc3N2)cc1 (stereo unspecified),15.9,67.0*,12.9,-4.8,48.0,-1.0
Cn1c(=O)c(=O)n(C)c2cc(S(=O)(=O)N3CCCC3C(=O)NCc3ccco3)ccc21 (stereo unspecified),x,x,x,0.0,-5.6,9.0*
Cc1cc(=O)oc2cc(Oc3ccc([N+](=O)[O-])cc3[N+](=O)[O-])ccc12,-35.7,86.3*,-3.8,6.6,-42.0,-0.4
Cc1cc(N/N=C/c2ccc(Cl)cc2)nc(NCc2ccccc2)n1,-23.5,94.0*,2.2,-1.0,69.2,1.8
CCCOC(=O)C[N+](C)(C)CCOC1CC2CCC1(C)C2(C)C (stereo unspecified),x,x,x,x,8.9,6.0
O=C(c1sc2ccccc2c1Cl)N(Cc1ccco1)C1CCS(=O)(=O)C1 (stereo unspecified),14.6,95.5*,-11.0,2.5,-2.6,-4.1
SMILES,Arbovirus inh,Lmaj promast,PKD1 kinase inh,Rad51 HR inh,CHOP inhibitor,Wee1 degr inh
COc1cccc(CNc2ncc(Br)cc2Br)c1O,5.4,-4.4,7.0,1.8,80.9*,7.7
COC(=O)c1sccc1NC(=O)Cn1nnc(-c2ccccc2C)n1,-4.1,8.3,-0.7,-8.5,18.2,-2.4
CCS(=O)(=O)c1ccc(N=Nc2ccc(O)c3ncccc23)c(OC)c1,-25.8,99.9*,10.3,0.1,45.4,-2.0
CCOc1cc(Cl)c(NC(=O)CC)cc1OCC,-4.1,-4.0,-4.7,-9.6,-8.3,-0.2
CCCOc1ccc(OCCCCNC(C)CC)cc1 (stereo unspecified),-18.0,98.8*,0.6,-1.8,44.5,-2.0
O=C(COC(=O)C1Cc2ccccc2CN1C(=O)c1ccccc1Cl)Nc1ccc(N2CCOCC2)cc1 (stereo unspecified),7.9,77.2*,-2.1,3.5,-0.2,-0.5
CCCn1c(NC(=O)c2cccc(C)c2C)nc2ccccc21,-21.8,98.2*,-4.6,6.2,-13.8,0.7
CCC(C)[C@H]1CNC(=S)N1CCC12CC3CC(CC(C3)C1)C2 (stereo partly specified),x,x,x,-1.4,80.5*,x
CCOc1ccc(CN2CCN(Cc3cccn3-c3ncccn3)CC2CCO)cc1 (stereo unspecified),-3.0,2.1,-6.7,19.2,8.3,-3.0
Cc1cccc(NC(=S)N=Nc2c(O)n(CN3CCOCC3)c3ccccc23)c1C,-18.4,96.1*,-0.4,2.6,38.3,-3.3
Cc1cc(C(=O)OCC(=O)c2cccc([N+](=O)[O-])c2)c2ccccc2n1,0.8,-9.9,-10.3,-11.4,16.2,9.5*
CCC1CCc2c(c3ccccc3[nH]c2=O)O1 (stereo unspecified),4.2,-1.0,4.3,x,12.1,-2.0
COc1cc(C=O)ccc1OCCOCCOc1ccc(Cl)cc1,9.0,-3.0,-3.6,11.8,24.1,-3.8
N#Cc1c(-c2ccccc2F)cc(-c2cccnc2)nc1N,-9.3,71.3*,-3.6,7.8,18.4,0.1
O=C(Nc1ccc2c(c1)OCO2)c1cncc(Br)c1,-3.4,-6.7,-7.6,1.6,16.3,20.9*
c1ccc(C2c3c(ccc4ccccc34)Oc3ncn4nc(-c5ccco5)nc4c32)cc1 (stereo unspecified),6.2,47.0,-9.4,0.9,6.3,-2.7
CC(=O)c1ccc(Sc2nnnn2-c2ccccc2)c([N+](=O)[O-])c1,-43.5,100.1*,-1.1,x,-16.8,-0.5
O=[N+]([O-])c1ccc(C2Oc3ccccc3C3CC(c4ccccc4)=NN32)s1 (stereo unspecified),-32.7,99.3*,-0.9,-5.0,32.3,5.2
O=C(/C=C/c1ccco1)Nc1nc(-c2ccccc2)cs1,10.9,44.8,-6.8,-9.4,6.0,4.7
OCCN1CCN(C(=S)c2ccc(Cl)cc2)CC1,2.6,47.2,-8.4,x,29.5,-1.4
O=C(N/N=C/c1ccc(N2CCOCC2)cc1)c1ccccc1OCCOc1ccccc1,10.7,60.9*,-7.0,-3.2,10.5,-2.7
